pIC50: −log10 of the molar value.

As a reminder, the pIC50 is −log10 of the IC50, conventionally taken in molar units.

For the test, the target named is T1, Sodium- and chloride-dependent GABA transporter 2 (Mus musculus, UniProt P31649).
T1 sequence (P31649 whole entry): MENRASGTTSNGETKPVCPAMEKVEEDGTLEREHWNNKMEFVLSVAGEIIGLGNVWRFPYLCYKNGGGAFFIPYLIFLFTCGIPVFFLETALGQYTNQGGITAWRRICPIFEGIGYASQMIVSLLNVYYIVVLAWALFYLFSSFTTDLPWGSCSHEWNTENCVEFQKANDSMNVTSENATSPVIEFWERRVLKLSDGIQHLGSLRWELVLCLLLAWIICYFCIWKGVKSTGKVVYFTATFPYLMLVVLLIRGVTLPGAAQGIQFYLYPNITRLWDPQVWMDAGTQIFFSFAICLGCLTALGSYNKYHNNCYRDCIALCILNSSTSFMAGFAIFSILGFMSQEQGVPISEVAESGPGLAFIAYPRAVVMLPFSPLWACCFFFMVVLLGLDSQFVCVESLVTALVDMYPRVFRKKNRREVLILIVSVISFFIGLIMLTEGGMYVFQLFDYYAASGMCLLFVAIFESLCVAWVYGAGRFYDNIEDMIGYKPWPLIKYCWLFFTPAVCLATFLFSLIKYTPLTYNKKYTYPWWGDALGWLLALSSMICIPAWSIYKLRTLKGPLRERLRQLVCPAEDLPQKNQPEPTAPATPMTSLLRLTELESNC
Put plainly: Inhibition of mouse GAT2 expressed in HEK293 cells assessed as decrease in [3H]GABA uptake preincubated for 25 mins followed by [3H]GABA addition measured after 10 mins by liquid scintillation counting analysis. In outline: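 [³H]GABA uptake assay in HEK cells expressing the mGAT subtype named in the line, run in triplicate. Potencies are given as pIC₅₀ ± SEM. No SEM is given where only one triplicate measurement was made. Where 100 µM test compound left uptake at or above 50% (pIC₅₀ ≤ 4.00), the percent remaining [³H]GABA uptake at 100 µM is reported instead.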
As to `COc1ccc(C(C#CCCN2CCCC(C(=O)O)C2)(c2ccc(OC)cc2)c2ccc(OC)cc2)cc1` (centres undefined), the pIC50 is 4.45. As to `COc1ccc(C(OCCN2CCCC(C(=O)O)C2)(c2ccc(OC)cc2C)c2ccc(OC)cc2C)cc1` (centres undefined), the pIC50 is 4.49.

Consider `COc1ccc(C(C#CCN2CCCC(C(=O)O)C2)(c2ccc(OC)cc2)c2ccc3c(c2)OCO3)cc1` (centres undefined), for which the negative-log IC50 (pIC50) is 4.38.

With `COc1ccc(C(CC#CCN2CCCC(C(=O)O)C2)(c2ccc(OC)cc2)c2ccc(OC)cc2)cc1` (centres undefined), the pIC50 was 4.47.

(Values after BindingDB's records for doi:10.1016/j.bmc.2018.05.049 (2018).)
